Experimental data taken from ChEMBL document CHEMBL1139414, “Conformationally constrained analogues of diacylglycerol. 29. Cells sort diacylglycerol-lactone chemical zip codes to produce diverse and selective biological activities” (J Med Chem, 2008).

What follows are compounds tested against Protein kinase C alpha type (Mus musculus, UniProt P20444) (assay: Displacement of [3H]PDBu form mouse PKCalpha by scintillation counting).
Summary of the method: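 Partially purified mouse PKCα; competition with [³H]PDBU. ID50 obtained by fitting a sigmoidal competition curve and converted to Ki = ID50/(1+L/Kd). Pure compounds tested at 6–7 concentrations; crude library compounds at a single 1 μM concentration. Triplicates per concentration, at least three experiments; mean ± SEM.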

SMILES	Ki [nM]
CC(C)C(=O)OCC1(CO)C/C(=C/c2ccc(F)c(Cl)c2)C(=O)O1 (centres undefined)	119
CC(C)(C)C(=O)OCC1(CO)C/C(=C/c2ccc(Cl)c(F)c2)C(=O)O1 (racemic)	36.7
CC(C)(C)C(=O)OCC1(CO)C/C(=C/c2ccc(F)c(Br)c2)C(=O)O1 (racemic)	19.3
CC(C)(C)CC(=O)OCC1(CO)C/C(=C/c2ccccc2C(F)(F)F)C(=O)O1 (racemic)	41.4
CC(C)(C)CC(=O)OCC1(CO)C/C(=C/c2cc(C(F)(F)F)cc(C(F)(F)F)c2)C(=O)O1 (racemic)	51.1
CC(CC(=O)OCC1(CO)C/C(=C/c2cc(C(F)(F)F)cc(C(F)(F)F)c2)C(=O)O1)CC(C)(C)C (racemic)	30.1
CC(C)(C)CC(=O)OCC1(CO)C/C(=C/c2ccc(F)c(Br)c2)C(=O)O1 (racemic)	19.3
CCC(C(=O)OCC1(CO)C/C(=C/c2ccc(Br)cc2)C(=O)O1)c1ccccc1 (racemic)	33
CCC(C(=O)OCC1(CO)C/C(=C/c2ccc(F)c(Cl)c2)C(=O)O1)c1ccccc1 (racemic)	31.9
CCC(C(=O)OCC1(CO)C/C(=C/c2ccc(F)cc2)C(=O)O1)c1ccccc1 (racemic)	84.3
CCC(C(=O)OCC1(CO)C/C(=C/c2ccccc2C(F)(F)F)C(=O)O1)c1ccccc1 (racemic)	59
CCC(C(=O)OCC1(CO)C/C(=C/c2ccc(Cl)cc2)C(=O)O1)c1ccccc1 (racemic)	47.6
CCC(C(=O)OCC1(CO)C/C(=C/c2cc(C(F)(F)F)cc(C(F)(F)F)c2)C(=O)O1)c1ccccc1 (racemic)	52.9
CCC(C(=O)OCC1(CO)C/C(=C/c2ccc(C(F)(F)F)cc2)C(=O)O1)c1ccccc1 (racemic)	41.7
CCC(C(=O)OCC1(CO)C/C(=C/c2ccc(OC(F)(F)F)cc2)C(=O)O1)c1ccccc1 (racemic)	82.7
O=C1OC(CO)(COC(=O)C(c2ccccc2)c2ccccc2)C/C1=C/c1ccc(C(F)(F)F)cc1 (racemic)	52.4
CC(C)(C)C(=O)OCC1(CO)C/C(=C/c2ccccc2C(F)(F)F)C(=O)O1 (racemic)	54.5
CC(C)(C)C(=O)OCC1(CO)C/C(=C/c2cccc(C(F)(F)F)c2)C(=O)O1 (racemic)	28.1
CC(C)(C)C(=O)OCC1(CO)C/C(=C/c2cc(C(F)(F)F)cc(C(F)(F)F)c2)C(=O)O1 (racemic)	39.8
CC(C)(C)C(=O)OCC1(CO)C/C(=C/c2ccc(OC(F)(F)F)cc2)C(=O)O1 (racemic)	22.5

SMILES	Ki [nM]
O=C1OC(CO)(COC(=O)C(c2ccccc2)c2ccccc2)C/C1=C/c1ccc(Br)cc1 (racemic)	58.9
O=C1OC(CO)(COC(=O)C(c2ccccc2)c2ccccc2)C/C1=C/c1ccc(F)c(Cl)c1 (racemic)	73
O=C1OC(CO)(COC(=O)C(c2ccccc2)c2ccccc2)C/C1=C/c1ccc(OC(F)(F)F)cc1 (racemic)	97.6
O=C1OC(CO)(COC(=O)C(c2ccccc2)c2ccccc2)C/C1=C/c1ccccc1C(F)(F)F (racemic)	133
O=C1OC(CO)(COC(=O)C(c2ccccc2)c2ccccc2)C/C1=C/c1cccc(C(F)(F)F)c1 (racemic)	61.9
O=C1OC(CO)(COC(=O)C(c2ccccc2)c2ccccc2)C/C1=C/c1ccc(F)cc1 (racemic)	81.8
O=C1OC(CO)(COC(=O)C(c2ccccc2)c2ccccc2)C/C1=C/c1ccc(Cl)c(F)c1 (racemic)	90.7
CCC(C(=O)OCC1(CO)C/C(=C/c2ccc(F)c(Br)c2)C(=O)O1)c1ccccc1 (racemic)	22.3
O=C1OC(CO)(COC(=O)C(c2ccccc2)c2ccccc2)C/C1=C/c1ccc(-c2ccc(C(F)(F)F)cc2)cc1 (racemic)	111
CC(C)(C)CC(=O)OCC1(CO)C/C(=C/c2cccc(C(F)(F)F)c2)C(=O)O1 (racemic)	23.2
CC(C)(C)CC(=O)OCC1(CO)C/C(=C/c2ccc(-c3ccc(C(F)(F)F)cc3)cc2)C(=O)O1 (racemic)	37
CCC(C(=O)OCC1(CO)C/C(=C/c2cccc(C(F)(F)F)c2)C(=O)O1)c1ccccc1 (racemic)	30.2
CCC(C(=O)OCC1(CO)C/C(=C/c2ccc(Cl)c(F)c2)C(=O)O1)c1ccccc1 (racemic)	45.1
CCCCCC/C=C1/CC(CO)(COC(=O)CCCCCC)OC1=O (racemic)	37
CC(C)(C)C(=O)OCC1(CO)C/C(=C/c2ccc(C(F)(F)F)cc2)C(=O)O1 (racemic)	36.3
O=C1OC(CO)(COC(=O)C(c2ccccc2)c2ccccc2)C/C1=C/c1cc(C(F)(F)F)cc(C(F)(F)F)c1 (racemic)	79.5
O=C1OC(CO)(COC(=O)C(c2ccccc2)c2ccccc2)C/C1=C/c1ccc(Cl)cc1 (racemic)	73.4
CC(C)(C)C(=O)OCC1(CO)C/C(=C/c2ccc(-c3ccc(C(F)(F)F)cc3)cc2)C(=O)O1 (racemic)	27.2
O=C1OC(CO)(COC(=O)C(c2ccccc2)c2ccccc2)C/C1=C/c1ccc(F)c(Br)c1 (racemic)	37.9

Further lines, results first:

Ki [nM]	SMILES
88.4	CC(C)(C)C(=O)OCC1(CO)C/C(=C/c2ccc(F)cc2)C(=O)O1 (racemic)
26.1	CC(C)(C)C(=O)OCC1(CO)C/C(=C/c2ccc(Br)cc2)C(=O)O1 (racemic)
26.5	CC(C)(C)CC(=O)OCC1(CO)C/C(=C/c2ccc(Cl)cc2)C(=O)O1 (racemic)
50.2	CC(C)(C)CC(=O)OCC1(CO)C/C(=C/c2ccc(Br)cc2)C(=O)O1 (racemic)
24.6	CC(C)(C)CC(=O)OCC1(CO)C/C(=C/c2ccc(OC(F)(F)F)cc2)C(=O)O1 (racemic)
26.4	CC(C)(C)CC(=O)OCC1(CO)C/C(=C/c2ccc(F)c(Cl)c2)C(=O)O1 (racemic)
45.1	CC(C)(C)CC(=O)OCC1(CO)C/C(=C/c2ccc(Cl)c(F)c2)C(=O)O1 (racemic)
16.8	CC(CC(=O)OCC1(CO)C/C(=C/c2ccc(F)cc2)C(=O)O1)CC(C)(C)C (racemic)
18.4	CC(CC(=O)OCC1(CO)C/C(=C/c2ccc(C(F)(F)F)cc2)C(=O)O1)CC(C)(C)C (racemic)
49.7	CC(CC(=O)OCC1(CO)C/C(=C/c2ccc(-c3ccc(C(F)(F)F)cc3)cc2)C(=O)O1)CC(C)(C)C (racemic)
22.4	CC(CC(=O)OCC1(CO)C/C(=C/c2ccc(F)c(Cl)c2)C(=O)O1)CC(C)(C)C (racemic)
38.3	CC(CC(=O)OCC1(CO)C/C(=C/c2ccc(Cl)c(F)c2)C(=O)O1)CC(C)(C)C (racemic)
27.3	CC(CC(=O)OCC1(CO)C/C(=C/c2ccc(Br)cc2)C(=O)O1)CC(C)(C)C (racemic)
17.4	CC(CC(=O)OCC1(CO)C/C(=C/c2ccc(F)c(Br)c2)C(=O)O1)CC(C)(C)C (racemic)
29.4	CC(C)(C)C(=O)OCC1(CO)C/C(=C/c2ccc(Cl)cc2)C(=O)O1 (racemic)
108	CC(C)(C)CC(=O)OCC1(CO)C/C(=C/c2ccc(F)cc2)C(=O)O1 (racemic)
24.7	CC(C)(C)CC(=O)OCC1(CO)C/C(=C/c2ccc(C(F)(F)F)cc2)C(=O)O1 (racemic)
33.3	CC(CC(=O)OCC1(CO)C/C(=C/c2ccccc2C(F)(F)F)C(=O)O1)CC(C)(C)C (racemic)
16.8	CC(CC(=O)OCC1(CO)C/C(=C/c2ccc(Cl)cc2)C(=O)O1)CC(C)(C)C (racemic)
20.4	CC(CC(=O)OCC1(CO)C/C(=C/c2ccc(OC(F)(F)F)cc2)C(=O)O1)CC(C)(C)C (racemic)
